Bioassay records as filed in PubChem.
CDK5 inh: inhibitors of human CDK5/p35 kinase, primary screen, biochemical, single concentration. Recombinant CDK5/p35, ADP-Glo luminescence, 60 min. inhibition, % at 10 µM. 330,000 compounds, 0.01% hits. AID 488839, 2010;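 active = highest replicate inhibition of at least 50% and at least 75% of replicates reaching 50%; inconclusive = only one of the two criteria met; inactive = both criteria failed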;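 also: plate controls were DMSO neutral control for no effect and GW8510 at 10 µM for full effect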
Target sequence (Q00535 whole entry, looked up): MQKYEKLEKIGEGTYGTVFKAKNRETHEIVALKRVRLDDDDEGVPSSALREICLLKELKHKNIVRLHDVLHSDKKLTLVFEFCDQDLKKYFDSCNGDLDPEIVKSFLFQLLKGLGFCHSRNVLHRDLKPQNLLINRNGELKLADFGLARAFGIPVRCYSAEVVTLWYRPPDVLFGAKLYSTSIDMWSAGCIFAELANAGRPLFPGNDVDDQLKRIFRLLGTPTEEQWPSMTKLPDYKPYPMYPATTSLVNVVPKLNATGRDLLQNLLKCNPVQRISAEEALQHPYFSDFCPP
Target sequence (Q15078 whole entry, looked up): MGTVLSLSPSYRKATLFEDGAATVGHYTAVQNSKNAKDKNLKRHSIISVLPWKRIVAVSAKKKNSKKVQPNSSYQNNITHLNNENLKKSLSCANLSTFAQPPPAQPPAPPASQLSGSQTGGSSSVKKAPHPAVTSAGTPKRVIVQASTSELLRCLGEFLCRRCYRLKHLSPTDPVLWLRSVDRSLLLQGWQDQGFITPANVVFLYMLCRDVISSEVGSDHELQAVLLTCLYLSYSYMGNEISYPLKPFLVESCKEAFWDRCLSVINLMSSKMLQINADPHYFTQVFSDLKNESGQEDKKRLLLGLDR
C2C12 statin: suppressors of statin myotoxicity in C2C12 myotubes, primary screen, cell-based, single point, plate reader | C2C12 myotubes + simvastatin, ATP luminescence, 48 h; scaled: DMSO 0, geranylgeraniol control 100 | rescue of ATP level, % at 7.49 µM | 330,000 compounds, 0.78% hits | AID 602340, 2012;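 active = mean ATP rescue above about 67%, or every replicate alone reaching that limit, limit read from the data, passing the limit was not always enough; inconclusive = no clear call, values can overlap the other calls; inactive = mean under the limit and some replicate under it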;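 also: myotubes were challenged with 10 µM simvastatin during compound exposure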
CAL PDZ FP-1: untagged CAL PDZ binding inhibitors, primary screen, biochemical, fluorescence polarization, HTS; AID 602252, 2012; inhibition, % at 24.9 µM; Golgi-associated PDZ and coiled-coil motif-containing protein (Homo sapiens), Q9HD26; purified CAL PDZ, TMR-peptide fluorescence polarization, 1 h; 300,000 compounds, 0.92% hits;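 active = mean inhibition of at least 30% with at least half of replicates also reaching 30%; inconclusive = no clear call, values can overlap the other calls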;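 also: 0% = DMSO neutral control and 100% = excess unlabeled competitor peptide PRC23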
CAL PDZ FP-2: CAL PDZ peptide-binding inhibitors, primary screen, biochemical, fluorescence polarization, Cer-tagged CAL PDZ, HTS; Golgi-associated PDZ and coiled-coil motif-containing protein (Homo sapiens), Q9HD26; purified CAL PDZ, TMR-peptide fluorescence polarization, 1 h; inhibition, % at 20 µM; 330,000 compounds, 0.02% hits; AID 504414, 2011;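 active = highest replicate inhibition of at least 40%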;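 also: plate controls were DMSO neutral control wells for no effect and unlabeled competitor peptide control wells for full effect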
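System: purified tagged CAL PDZ domain construct (CerCALP). Schedule: 1 h incubation at room temperature before polarization reading. Medium: 25 mM sodium phosphate pH 7.4, 150 mM NaCl, TCEP, IgG, Thesit. Read-out: percent inhibition from loss of millipolarization. Measured by: FP readout, S and P plane fluorescence. Probe or stimulus: fluorescent TMR peptide probe.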
S100A4 inh HTS: inhibitors of S100A4-myosin IIA peptide binding, primary screen, biochemical, fluorescence polarization, TAMRA-MyoIIA peptide; Protein S100-A4 (Homo sapiens), P26447; inhibition, % at 10.7 µM; 360,000 compounds, 0.14% hits;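 active = mean inhibition of at least 70% across replicates, with every replicate also reaching that level; inconclusive = mean inhibition reaches 70% but some replicates fall short; inactive = mean inhibition below 70%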
Target sequence (P26447 whole entry, looked up): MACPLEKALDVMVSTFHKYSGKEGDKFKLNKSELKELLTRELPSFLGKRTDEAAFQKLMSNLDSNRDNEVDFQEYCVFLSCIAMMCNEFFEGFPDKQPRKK
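Test system – S100A4 monomer (human) · Compound – single-point compound testing · Schedule – 5 min incubation before reading · Probe or stimulus – TAMRA-labelled myosin IIA heavy-chain peptide probe, 5 nM · Benchmarks – neutral control DMSO, positive control TFP · Medium – Calcium-containing HEPES buffer, pH 7.2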
dFosB act: activators of delta FosB homodimer, primary screen, biochemical, fluorescence polarization, TAMRA-CDK5 oligo, single point. purified delta FosB; percent of positive-control signal above neutral wells. activation, % at 25 µM. 340,000 compounds, 0.99% hits. AID 493131, 2011;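 active = mean activation above about 17%, with every replicate also reaching it, limit read from the data, passing the limit was not always enough; inconclusive = only one of the two conditions met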
An asterisk follows results filed as active; ? = inconclusive; nt = not tested or not shown. Hits are enriched below; roughly 2% of the tested compounds scored in any of these assays.

SMILES	CDK5 inh	C2C12 statin	CAL PDZ FP-1	CAL PDZ FP-2	S100A4 inh HTS	dFosB act
CCOc1ccc(Nc2c3ccccc3nc3ccccc23)cc1	1	-32	-5	2	0	86*
CCC(C(=O)OC)n1cnc2c(nnn2-c2ccc(OC)cc2)c1=O (stereo unspecified)	0	nt	nt	0	nt	0
COc1ccc2c3c([nH]c2c1)[C@H](CO)N(Cc1ccncc1)CC31CCN(C(=O)c2cccnc2)CC1	nt	nt	nt	nt	-10	nt
Cc1cnc(C(=O)Nc2nccs2)cn1	2	101*	-2	-1	nt	-2
N=c1oc2ccccc2cc1-c1nc2ccccc2c(=O)[nH]1	0	92*	nt	0	-5	-26
CC(C)=Nc1ccccc1C1COC(=O)C1=N (stereo unspecified)	1	nt	-5	0	-3	-7
CCCCNc1oc(-c2cccs2)nc1S(=O)(=O)c1ccccc1	-1	131*	-4	0	nt	-4
CCCCn1c(N)c(N(CC(C)C)C(=O)C2CCN(S(=O)(=O)c3ccc(C)cc3)CC2)c(=O)[nH]c1=O	0	-22	nt	-1	-5	56*
CCN(CC)S(=O)(=O)c1ccc(N2CCOCC2)c(NC(=O)c2cccc3ccccc23)c1	0	nt	2	0	-2	0
COCC(=O)N(C)C[C@H]1Oc2cc(C#CCN(C)C)ccc2S(=O)(=O)N([C@@H](C)CO)C[C@H]1C	nt	2	nt	nt	112*	nt
COc1ccc(/C=C/C(=O)OCC(=O)Nc2ccc(S(N)(=O)=O)cc2)cc1OC	-2	nt	45*	-1	-1	0
CCOc1ccc2nc(SCC(=O)Nc3ccc4c(c3)OCCO4)[nH]c2c1	0	12	-2	-1	nt	-6
CCCSc1nc2c(cnn2-c2ccc(C)c(C)c2)c(=O)[nH]1	-2	-17	-3	0	-5	-6
Nc1nc(Nc2cccc(Cl)c2)nc(NCCO)c1[N+](=O)[O-]	58*	nt	nt	-2	-1	4
O=c1cccc2c1c1cc[nH]c3ccc(=O)n2c31	3	1	49*	-1	-6	0
C[C@@H]1CN([C@@H](C)CO)C(=O)Cc2cc(NS(=O)(=O)c3ccc(F)cc3)ccc2O[C@H]1CN(C)Cc1ccc(Oc2ccccc2)cc1	nt	99*	nt	nt	8	nt
COCCNC(=S)NN=C1CCCCC1	-2	nt	-1	-1	1	-3
COC(=O)c1sccc1NC(=O)c1cccc(Cl)c1	1	nt	83*	-3	1	2
CCOC(=O)N1CCN(CCC(=O)Nc2ccc(C)c(Br)c2)CC1	2	-3	-2	-1	nt	-6
CN(C)CCCN(C(=O)c1ccc(S(=O)(=O)N(C)Cc2ccccc2)cc1)c1nc2cc3c(cc2s1)OCO3	-1	nt	42*	-1	-2	?
Cc1cc(C(=O)OCC(=O)N2CC(C)CC(C)C2)c(C)o1 (stereo unspecified)	-1	1	nt	-2	nt	-1
O=S(=O)(c1ccc(S(=O)(=O)N(Cc2ccco2)Cc2ccccc2Cl)cc1)N1CCCC1	0	94*	-1	-1	nt	7
CN(C)c1ccccc1-c1csc(N2CCC(C(N)=O)CC2)n1	2	5	-1	-1	-4	-4
Cc1ccc(NC2CCCN(C(=O)c3cn(C)c4ccccc34)C2)cc1C (stereo unspecified)	-1	-1	2	1	-5	-9
N=c1c2c(ncn1CCCO)Oc1cc(O)ccc1C2c1ccccc1 (stereo unspecified)	0	nt	39*	-2	1	0
SMILES	CDK5 inh	C2C12 statin	CAL PDZ FP-1	CAL PDZ FP-2	S100A4 inh HTS	dFosB act
O=C(N/N=C/c1cccc(OC(=O)c2cccc(Br)c2)c1)c1cccnc1	-1	nt	-5	-5	3	11
Cc1cccc(C)c1NC(=S)NC(C)(C)CO	1	nt	79*	-1	5	1
O=C(CN1CCN(C/C=C/c2ccccc2)CC1)NC(=O)NC1CCCCC1	-1	nt	72*	nt	-3	-3
CCCCN(CC)CCNC(=O)c1cn(CCOC)c(=O)c2c1c1ccccc1n2C	1	13	-2	0	0	-7
CCC(c1nnnn1C1CCCC1)N1CCN(c2ccccc2F)CC1 (stereo unspecified)	0	124*	-7	0	nt	-8
COC(=O)c1cc(S(=O)(=O)N2CCCC(C)C2)c[nH]1 (stereo unspecified)	0	3	78*	0	-1	-6
O=C(Nc1ccc(Cl)cc1Cl)NC1CCCC1	0	-5	-3	-2	0	-3
COc1ccc(-n2c(=O)/c(=C\c3cccs3)s/c2=C(/C#N)C(=O)NCCN2CCOCC2)cc1	0	4	7	-1	10	-4
C[C@H](NC(=O)C[C@H]1CC[C@H](NC(=O)C2CCOCC2)[C@@H](CO)O1)c1ccccc1	nt	-8	nt	nt	9	nt
CCN(CC)c1ccc(NS(=O)(=O)c2ccc(OC)cc2)cc1	0	nt	66*	-1	-4	8
OC[C@@H]1CCCN1Cc1cn(-c2ccccc2)nc1-c1ccc2c(c1)OCO2	5	-13	-2	-5	2	-2
O=C(COC(=O)/C=C/c1ccc2c(c1)OCO2)NC1CC1	-1	nt	4	0	-1	1
Cc1cc(NC(=O)CCC(=O)N(Cc2ccco2)C2(C(=O)NC3CCCCC3)CCN(C)CC2)no1	-1	nt	6	nt	nt	0
COc1ccc(C(=O)Nc2c(N)nc(SCC(=O)Nc3ccc(NC(C)=O)cc3)[nH]c2=O)cc1OC	-2	8	2	-2	0	4
CC(=O)Nc1ccc(NC(=O)C(C)OC(=O)CCCN=C2NS(=O)(=O)c3ccccc32)cc1 (stereo unspecified)	0	8	-4	-1	136*	0
CCOC(=O)C(=CNCC(=O)OC)C(=O)OCC	1	107*	-1	1	nt	-3
COc1cc(/C=N\NC(=O)c2ccc(-c3ccccc3)cc2)cc(Br)c1O	-1	nt	-2	-1	-1	7
